Results on 28 compounds are retold here after ChEMBL document CHEMBL2384953, “Design and synthesis of L- and D-phenylalanine derived rhodanines with novel C5-arylidenes as inhibitors of HCV NS5B polymerase” (Bioorg Med Chem, 2013).

The test system of data set [1] is Hepatitis C virus. The experiment in a line: Inhibition of HCV genotype 1b recombinant NS5B Cdelta21 polymerase assessed as inhibition of radioactive UMP incorporation into nascent RNA using […] template-primer after 1hr by liquid scintillation counting analysis. The arrangement: species or system Hepatitis C virus subtype 1b. The procedure, abridged: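 Recombinant HCV NS5BCΔ21 (genotype 1b), homopolymeric poly rA/U12 template-primer. Read-out is radioactive UMP incorporated into nascent RNA. Dose-response at 8-10 compound concentrations, in duplicate, two independent experiments. IC50 interpolated from nonlinear regression fits; mean ± SD.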

Data set [2] concerns Hepacivirus hominis. The experiment in a line: Selectivity ratio of IC50 for HCV NS5B polymerase M423T mutant to IC50 for wild type HCV NS5B polymerase. The procedure, abridged:
(§1)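 Recombinant HCV NS5BCΔ21 (genotype 1b), wild type and the P495L, M423T and M414T mutants, each assayed for incorporation of radioactive UMP into nascent RNA on homopolymeric poly rA/U12 template-primer. IC50s came from nonlinear regression of dose-response curves (8-10 compound concentrations, duplicate, at least two independent experiments, mean ± SD). The ratio is mutant IC50 over wild-type IC50.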

Data set [3] deals with Hepacivirus hominis. Briefly: Selectivity ratio of IC50 for HCV NS5B polymerase P495L mutant to IC50 for wild type HCV NS5B polymerase. The method in brief: as §1
Data set [4] relates to Hepacivirus hominis. Briefly: Selectivity ratio of IC50 for HCV NS5B polymerase M414T mutant to IC50 for wild type HCV NS5B polymerase. The method in brief:
as §1

Data set [5] has as its target RNA-directed RNA polymerase (Hepacivirus hominis, UniProt O39930, M414T). The experiment in a line: Inhibition of HCV NS5B polymerase M414T mutant assessed as inhibition of radioactive UMP incorporation into nascent RNA using […] template-primer after 1hr by liquid scintillation counting analysis. The procedure, abridged:
(§2)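 Mutant counterscreen with recombinant NS5BCΔ21 mutants: P495L (probe for TP-I site), M423T (TP-II), M414T (PP-I). Radioactive UMP incorporation into nascent RNA on poly rA/U12 template-primer, run as for wild-type. IC50 from dose-response curves by nonlinear regression; mean ± SD of at least two independent experiments in duplicate.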

The target of data set [6] is RNA-directed RNA polymerase (Hepacivirus hominis, UniProt O39930, M423T). The experiment in a line: Inhibition of HCV NS5B polymerase M423T mutant assessed as inhibition of radioactive UMP incorporation into nascent RNA using […] template-primer after 1hr by liquid scintillation counting analysis. The method in brief:
as §2

Data set [7] concerns the target RNA-directed RNA polymerase (Hepacivirus hominis, UniProt O39930, P495L). Briefly: Inhibition of HCV NS5B polymerase P495L mutant assessed as inhibition of radioactive UMP incorporation into nascent RNA using […] template-primer after 1hr by liquid scintillation counting analysis. The method in brief: as §2
Data set [8] has as its system Hepatitis C virus. Briefly: Antiviral activity against hepatitis C virus infected in human hepatoma cells assessed as inhibition of HCV replication at 100 uM. Type of data set: functional, Hepacivirus hominis.
Data set [9] is described as follows: Cytotoxicity against human hepatoma cells. Type of data set: cell-based.

Where only a bound is given, the exact number is not on record here.

By IC50 is commonly meant the point on the concentration scale where inhibition reaches its midpoint. For orientation: inhibition means the relative decrease from the control value, in per cent.

Chain of RNA-directed RNA polymerase (Hepacivirus hominis, UniProt O39930, M414T) (O39930 entry or part of it M414T): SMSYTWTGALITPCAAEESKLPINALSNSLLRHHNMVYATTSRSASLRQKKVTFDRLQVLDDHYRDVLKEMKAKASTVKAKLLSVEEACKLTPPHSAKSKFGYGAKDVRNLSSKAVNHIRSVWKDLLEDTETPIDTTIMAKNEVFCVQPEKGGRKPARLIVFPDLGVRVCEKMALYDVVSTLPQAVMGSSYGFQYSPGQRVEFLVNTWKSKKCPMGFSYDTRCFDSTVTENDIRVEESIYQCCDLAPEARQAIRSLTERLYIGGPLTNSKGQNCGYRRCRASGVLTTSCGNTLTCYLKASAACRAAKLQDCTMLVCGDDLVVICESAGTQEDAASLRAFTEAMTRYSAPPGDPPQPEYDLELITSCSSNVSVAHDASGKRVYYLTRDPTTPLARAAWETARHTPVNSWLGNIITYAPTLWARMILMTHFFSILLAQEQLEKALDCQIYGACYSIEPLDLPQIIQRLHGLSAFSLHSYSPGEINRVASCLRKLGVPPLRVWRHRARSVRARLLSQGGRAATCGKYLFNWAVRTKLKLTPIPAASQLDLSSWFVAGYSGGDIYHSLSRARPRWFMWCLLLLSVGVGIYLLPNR
Chain of RNA-directed RNA polymerase (Hepacivirus hominis, UniProt O39930, P495L) (O39930 entry or part of it P495L): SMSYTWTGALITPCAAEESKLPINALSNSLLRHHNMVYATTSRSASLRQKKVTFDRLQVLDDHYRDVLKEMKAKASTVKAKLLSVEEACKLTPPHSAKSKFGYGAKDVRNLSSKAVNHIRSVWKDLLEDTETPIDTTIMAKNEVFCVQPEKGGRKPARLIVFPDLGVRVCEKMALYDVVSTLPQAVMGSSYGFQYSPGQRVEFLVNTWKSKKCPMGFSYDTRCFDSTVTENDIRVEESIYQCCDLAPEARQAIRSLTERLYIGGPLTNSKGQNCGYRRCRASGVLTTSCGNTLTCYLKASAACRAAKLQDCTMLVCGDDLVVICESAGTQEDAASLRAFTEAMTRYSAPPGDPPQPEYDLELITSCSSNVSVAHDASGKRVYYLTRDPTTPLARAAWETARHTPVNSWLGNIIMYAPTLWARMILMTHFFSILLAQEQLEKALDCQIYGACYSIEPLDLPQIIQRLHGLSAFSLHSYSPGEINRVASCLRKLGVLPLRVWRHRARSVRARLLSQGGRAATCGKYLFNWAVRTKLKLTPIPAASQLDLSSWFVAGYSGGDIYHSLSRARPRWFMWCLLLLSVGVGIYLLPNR
Chain of RNA-directed RNA polymerase (Hepacivirus hominis, UniProt O39930, M423T) (O39930 entry or part of it M423T): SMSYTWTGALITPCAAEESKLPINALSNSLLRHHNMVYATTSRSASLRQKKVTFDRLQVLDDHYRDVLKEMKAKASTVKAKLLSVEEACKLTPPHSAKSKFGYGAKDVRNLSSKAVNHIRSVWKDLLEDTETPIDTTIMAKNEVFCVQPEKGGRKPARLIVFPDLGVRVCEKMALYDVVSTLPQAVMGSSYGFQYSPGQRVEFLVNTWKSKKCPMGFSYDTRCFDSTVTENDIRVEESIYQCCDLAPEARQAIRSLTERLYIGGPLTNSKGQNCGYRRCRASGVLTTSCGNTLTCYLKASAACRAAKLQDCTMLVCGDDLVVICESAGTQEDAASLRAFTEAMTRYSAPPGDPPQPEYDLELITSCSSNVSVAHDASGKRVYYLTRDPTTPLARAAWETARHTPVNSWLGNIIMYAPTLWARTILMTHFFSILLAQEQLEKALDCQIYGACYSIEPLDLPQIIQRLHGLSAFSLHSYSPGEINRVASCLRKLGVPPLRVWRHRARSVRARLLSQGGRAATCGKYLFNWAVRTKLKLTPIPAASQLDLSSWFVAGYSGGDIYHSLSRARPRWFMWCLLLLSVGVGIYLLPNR

As for `O=C(O)[C@H](Cc1ccccc1)N1C(=O)/C(=C/c2cccc(Oc3cccc(Cl)c3)c2)SC1=S`, the IC50 in data set [1] came out at 4.1 µM.

Consider `O=C(O)[C@H](Cc1ccccc1)N1C(=O)/C(=C/c2cccc(Oc3cccc(F)c3)c2)SC1=S`, for which the IC50 in data set [1] stood at 8.2 µM.

Consider `O=C(O)[C@@H](Cc1ccccc1)N1C(=O)/C(=C/c2cccc(Oc3cccc(Cl)c3)c2)SC1=S`, for which the IC50 in [1] stood at 4.1 µM.

As for `O=C(O)[C@H](Cc1ccccc1)N1C(=O)/C(=C/c2ccc(Cl)c(Cl)c2)SC1=S`, in data set [1], the IC50 turned out to be 19.4 µM.

As to `O=C(O)[C@@H](Cc1ccccc1)N1C(=O)/C(=C/c2cccc(Oc3ccccc3)c2)SC1=S`, the IC50 in data set [1] was 19.3 µM.

Take `O=C(O)[C@H](Cc1ccccc1)N1C(=O)/C(=C/c2ccc(F)c(F)c2)SC1=S`: the IC50 in data set [1] was 16.3 µM.

Consider `COc1ccc(Oc2cccc(/C=C3\SC(=S)N([C@@H](Cc4ccccc4)C(=O)O)C3=O)c2)cc1`, for which the IC50 in data set [1] is 8.3 µM.

Turning to `O=C(O)[C@H](Cc1ccccc1)N1C(=O)/C(=C/c2ccc(Br)cc2)SC1=S`, in data set [1], the IC50 came to 11.7 µM.

As to `O=C(O)[C@H](Cc1ccccc1)N1C(=O)/C(=C/c2cccc(Br)c2)SC1=S`, the IC50 in data set [1] is 7.4 µM.

As for `O=C(c1ccccc1)c1cccc(/C=C2\SC(=S)N([C@@H](Cc3ccccc3)C(=O)O)C2=O)c1`, the IC50 in [1] was 11.1 µM.

Consider `O=C(O)[C@H](Cc1ccccc1)N1C(=O)/C(=C/c2cccc(Oc3ccccc3)c2)SC1=S`, for which, in [1], the IC50 turned out to be 6.7 µM.

Regarding `O=C(O)[C@@H](Cc1ccccc1)N1C(=O)/C(=C/c2cccc(Oc3ccc(Cl)cc3)c2)SC1=S`, the IC50 in data set [1] amounted to 5.1 µM.

Regarding `O=C(O)[C@H](Cc1ccccc1)N1C(=O)/C(=C/c2cccc(-c3ccccc3)c2)SC1=S`, the IC50 in data set [1] is 16.6 µM.

On to `O=C(O)[C@H](Cc1ccccc1)N1C(=O)/C(=C/c2ccc(Oc3ccccc3)cc2)SC1=S`, for which the IC50 in [1] came out at 50.7 µM.

As for `O=C(O)[C@H](Cc1ccccc1)N1C(=O)/C(=C/c2cc(F)cc(F)c2)SC1=S`, in data set [1], the IC50 stood at 26 µM.

On to `O=C(O)[C@H](Cc1ccccc1)N1C(=O)/C(=C/c2cccc(Oc3ccc(Cl)c(Cl)c3)c2)SC1=S`, for which the Ratio IC50 is less than 1.5 in [2], less than 1.5 in data set [3] and 16 in [4]. Besides, the IC50 in [5] is 47.8 µM; in data set [6], 3 µM; in data set [7], 2.8 µM; in data set [1], 2.6 µM.

Consider `O=C(O)[C@H](Cc1ccccc1)N1C(=O)/C(=C/c2cccc(OC/C=C\c3ccccc3)c2)SC1=S`, for which the IC50 in data set [1] was 6.4 µM.

With `O=C(O)[C@@H](Cc1ccccc1)N1C(=O)/C(=C/c2cccc(Oc3ccc(Cl)c(Cl)c3)c2)SC1=S`, the IC50 in data set [1] is 5.4 µM.

With `O=C(O)[C@H](Cc1ccccc1)N1C(=O)/C(=C/c2cccc(Oc3ccc(F)cc3)c2)SC1=S`, the IC50 in [1] came out at 12.5 µM.

Regarding `O=C(O)[C@H](Cc1ccccc1)N1C(=O)/C(=C/c2cccc(Oc3ccc(Cl)cc3)c2)SC1=S`, the Ratio IC50 was less than 1.5 in [2], less than 1.5 in [3] and 16 in data set [4]. Further, the IC50 in data set [5] amounted to 55.7 µM; in [6], 4.2 µM; in data set [7], 3.6 µM; in [1], 3.4 µM.

`O=C(O)[C@H](Cc1ccccc1)N1C(=O)/C(=C/c2cccc(OCc3ccccc3)c2)SC1=S`: the IC50 in [1] turned out to be 21.8 µM.

Turning to `N#Cc1cccc(/C=C2\SC(=S)N([C@@H](Cc3ccccc3)C(=O)O)C2=O)c1`, in [1], the IC50 worked out at 30.7 µM.

Take `O=C(O)[C@H](Cc1ccccc1)N1C(=O)/C(=C/c2ccccc2Oc2ccccc2)SC1=S`: the IC50 in data set [1] stood at 13.3 µM.

For the compound `O=C(O)[C@H](Cc1ccccc1)N1C(=O)/C(=C/c2cccc(Cc3ccccc3)c2)SC1=S`, the inhibition at 100 µM in data set [8] came to 30%. For the same compound, the Activity result in [9] is given as “Non-toxic”. In addition, in data set [1], the IC50 was 4.8 µM.

Regarding `O=C(O)[C@H](Cc1ccccc1)N1C(=O)/C(=C/c2ccc(F)cc2)SC1=S`, the IC50 in data set [1] was 27.7 µM.

For `O=C(O)[C@H](Cc1ccccc1)N1C(=O)/C(=C/c2cccc(Cl)c2)SC1=S`, the IC50 in [1] was determined as 26.6 µM.

Take `O=C(O)[C@@H](Cc1ccccc1)N1C(=O)/C(=C/c2cccc(Oc3ccc(F)cc3)c2)SC1=S`: the IC50 in [1] stood at 10.3 µM.

Take `O=C(O)[C@H](Cc1ccccc1)N1C(=O)/C(=C/c2ccc(Cl)cc2)SC1=S`: the IC50 in data set [1] was determined as 22.3 µM.
